The source made the active and inactive calls. No cut-off for these calls is given here.
target: T1, Heat shock protein HSP90 (Homo sapiens, UniProt P07900+P08238); assay: Inhibition of HSP90 at C-terminus in human SKBR3 cells assessed as induction of Raf1 protein degradation at 0.5 to 5 times antiproliferative IC50 incubated for 24 hrs by Western blot analysis; type: cell-based; conditions: not given

SMILES	inhibition
COc1cccc(-c2cc(C(=O)N[C@H]3CC[C@H](c4ccc(OCCC[P+](c5ccccc5)(c5ccccc5)c5ccccc5)cc4)CC3)ccc2OC)c1.[Br-]	Active
COc1cccc(-c2cc(C(=O)Nc3ccc(-c4ccc(OCCC[P+](c5ccccc5)(c5ccccc5)c5ccccc5)cc4)cc3)ccc2OC)c1.[Br-]	Active
COc1cccc(-c2cc(C(=O)Nc3cc4ccc(OCCC[P+](c5ccccc5)(c5ccccc5)c5ccccc5)c(C)c4oc3=O)ccc2OC)c1.[Br-]	Active

test system: SK-BR-3; assay: Ratio of IC50 for N-(4'-(3-(dimethylamino)propoxy)biphenyl-4-yl)-3',6-dimethoxybiphenyl-3-carboxamide to IC50 for test compound for antiproliferative activity against human SKBR3 cells; type: functional; conditions: not given

SMILES	Ratio IC50
COc1cccc(-c2cc(C(=O)Nc3ccc(-c4ccc(OCCC[P+](c5ccccc5)(c5ccccc5)c5ccccc5)cc4)cc3)ccc2OC)c1.[Br-]	10

test system: MCF7; assay: Ratio of IC50 for N-(4'-(3-(dimethylamino)propoxy)biphenyl-4-yl)-3',6-dimethoxybiphenyl-3-carboxamide to IC50 for test compound for antiproliferative activity against human MCF7 cells; type: functional; conditions: not given

SMILES	Ratio IC50
COc1cccc(-c2cc(C(=O)Nc3ccc(-c4ccc(OCCC[P+](c5ccccc5)(c5ccccc5)c5ccccc5)cc4)cc3)ccc2OC)c1.[Br-]	2

target: T1, Heat shock protein HSP90; assay: Inhibition of HSP90 at C-terminus in human SKBR3 cells assessed as AKT protein degradation at 0.5 to 5 times antiproliferative IC50 incubated for 24 hrs by Western blot analysis; type: cell-based; conditions: not given

SMILES	inhibition
COc1cccc(-c2cc(C(=O)N[C@H]3CC[C@H](c4ccc(OCCC[P+](c5ccccc5)(c5ccccc5)c5ccccc5)cc4)CC3)ccc2OC)c1.[Br-]	inactive
COc1cccc(-c2cc(C(=O)Nc3ccc(-c4ccc(OCCC[P+](c5ccccc5)(c5ccccc5)c5ccccc5)cc4)cc3)ccc2OC)c1.[Br-]	inactive
COc1cccc(-c2cc(C(=O)Nc3cc4ccc(OCCC[P+](c5ccccc5)(c5ccccc5)c5ccccc5)c(C)c4oc3=O)ccc2OC)c1.[Br-]	inactive

test system: MCF7; assay: Ratio of IC50 for N-(7-(3-(dimethylamino)propoxy)-8-methyl-2-oxo-2H-chromen-3-yl)-3',6-dimethoxybiphenyl-3-carboxamide to IC50 for test compound for antiproliferative activity against human MCF7 cells; type: functional; conditions: not given

SMILES	Ratio IC50
COc1cccc(-c2cc(C(=O)Nc3cc4ccc(OCCC[P+](c5ccccc5)(c5ccccc5)c5ccccc5)c(C)c4oc3=O)ccc2OC)c1.[Br-]	2

test system: HCT-116; assay: Antiproliferative activity against human HCT116 cells by MTT assay; type: functional, cell-based; conditions: not given

SMILES	IC50
COc1cccc(-c2cc(C(=O)Nc3ccc(-c4ccc(OCCCN(C)C)cc4)cc3)ccc2OC)c1	1.49 µM
COc1cccc(-c2cc(C(=O)N[C@H]3CC[C@H](c4ccc(OCCC[P+](c5ccccc5)(c5ccccc5)c5ccccc5)cc4)CC3)ccc2OC)c1.[Br-]	0.38 µM
COc1cccc(-c2cc(C(=O)Nc3ccc(-c4ccc(OCCC[P+](c5ccccc5)(c5ccccc5)c5ccccc5)cc4)cc3)ccc2OC)c1.[Br-]	0.45 µM
COc1cccc(-c2cc(C(=O)Nc3cc4ccc(OCCC[P+](c5ccccc5)(c5ccccc5)c5ccccc5)c(C)c4oc3=O)ccc2OC)c1.[Br-]	0.64 µM
COc1cccc(-c2cc(C(=O)Nc3cc4ccc(OCCCN(C)C)c(C)c4oc3=O)ccc2OC)c1	0.83 µM

test system: SK-BR-3; assay: Antiproliferative activity against human SKBR3 cells by MTT assay; type: functional, cell-based; conditions: not given

SMILES	IC50
COc1cccc(-c2cc(C(=O)Nc3ccc(-c4ccc(OCCCN(C)C)cc4)cc3)ccc2OC)c1	2.03 µM
COc1cccc(-c2cc(C(=O)N[C@H]3CC[C@H](c4ccc(OCCC[P+](c5ccccc5)(c5ccccc5)c5ccccc5)cc4)CC3)ccc2OC)c1.[Br-]	0.23 µM
COc1cccc(-c2cc(C(=O)Nc3ccc(-c4ccc(OCCC[P+](c5ccccc5)(c5ccccc5)c5ccccc5)cc4)cc3)ccc2OC)c1.[Br-]	0.21 µM
COc1cccc(-c2cc(C(=O)N[C@H]3CC[C@H](c4ccc(OCCCN(C)C)cc4)CC3)ccc2OC)c1	0.25 µM
COc1cccc(-c2cc(C(=O)Nc3cc4ccc(OCCC[P+](c5ccccc5)(c5ccccc5)c5ccccc5)c(C)c4oc3=O)ccc2OC)c1.[Br-]	0.31 µM
COc1cccc(-c2cc(C(=O)Nc3cc4ccc(OCCCN(C)C)c(C)c4oc3=O)ccc2OC)c1	0.85 µM

test system: MCF7; assay: Antiproliferative activity against human MCF7 cells by MTT assay; type: functional, cell-based; conditions: not given

SMILES	IC50
COc1cccc(-c2cc(C(=O)Nc3ccc(-c4ccc(OCCCN(C)C)cc4)cc3)ccc2OC)c1	2.14 µM
COc1cccc(-c2cc(C(=O)N[C@H]3CC[C@H](c4ccc(OCCC[P+](c5ccccc5)(c5ccccc5)c5ccccc5)cc4)CC3)ccc2OC)c1.[Br-]	0.17 µM
COc1cccc(-c2cc(C(=O)Nc3ccc(-c4ccc(OCCC[P+](c5ccccc5)(c5ccccc5)c5ccccc5)cc4)cc3)ccc2OC)c1.[Br-]	0.93 µM
COc1cccc(-c2cc(C(=O)N[C@H]3CC[C@H](c4ccc(OCCCN(C)C)cc4)CC3)ccc2OC)c1	0.34 µM
COc1cccc(-c2cc(C(=O)Nc3cc4ccc(OCCC[P+](c5ccccc5)(c5ccccc5)c5ccccc5)c(C)c4oc3=O)ccc2OC)c1.[Br-]	0.8 µM
COc1cccc(-c2cc(C(=O)Nc3cc4ccc(OCCCN(C)C)c(C)c4oc3=O)ccc2OC)c1	1.8 µM

test system: PC-3; assay: Antiproliferative activity against human PC3 cells by MTT assay; type: functional, cell-based; conditions: not given

SMILES	IC50
COc1cccc(-c2cc(C(=O)Nc3ccc(-c4ccc(OCCCN(C)C)cc4)cc3)ccc2OC)c1	3.53 µM
COc1cccc(-c2cc(C(=O)N[C@H]3CC[C@H](c4ccc(OCCC[P+](c5ccccc5)(c5ccccc5)c5ccccc5)cc4)CC3)ccc2OC)c1.[Br-]	1.56 µM
COc1cccc(-c2cc(C(=O)Nc3ccc(-c4ccc(OCCC[P+](c5ccccc5)(c5ccccc5)c5ccccc5)cc4)cc3)ccc2OC)c1.[Br-]	2.94 µM
COc1cccc(-c2cc(C(=O)Nc3cc4ccc(OCCC[P+](c5ccccc5)(c5ccccc5)c5ccccc5)c(C)c4oc3=O)ccc2OC)c1.[Br-]	1.94 µM
COc1cccc(-c2cc(C(=O)Nc3cc4ccc(OCCCN(C)C)c(C)c4oc3=O)ccc2OC)c1	1.01 µM

test system: not listed separately; assay: Drug uptake in mitochondria in human PC3 cells incubated for 24 hrs by LC/MS analysis; type: ADME; conditions: pc-3, 24 h
Method in brief: (§1)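 PC3 cells treated for 24 h, then separated into subcellular fractions; the compound in each isolated fraction was quantified by LC-MS.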

SMILES	Drug uptake
COc1cccc(-c2cc(C(=O)Nc3ccc(-c4ccc(OCCCN(C)C)cc4)cc3)ccc2OC)c1	Active
COc1cccc(-c2cc(C(=O)N[C@H]3CC[C@H](c4ccc(OCCC[P+](c5ccccc5)(c5ccccc5)c5ccccc5)cc4)CC3)ccc2OC)c1.[Br-]	Active
COc1cccc(-c2cc(C(=O)Nc3ccc(-c4ccc(OCCC[P+](c5ccccc5)(c5ccccc5)c5ccccc5)cc4)cc3)ccc2OC)c1.[Br-]	Active
COc1cccc(-c2cc(C(=O)N[C@H]3CC[C@H](c4ccc(OCCCN(C)C)cc4)CC3)ccc2OC)c1	Active
COc1cccc(-c2cc(C(=O)Nc3cc4ccc(OCCC[P+](c5ccccc5)(c5ccccc5)c5ccccc5)c(C)c4oc3=O)ccc2OC)c1.[Br-]	Active
COc1cccc(-c2cc(C(=O)Nc3cc4ccc(OCCCN(C)C)c(C)c4oc3=O)ccc2OC)c1	Active

test system: MCF7; assay: Ratio of IC50 for N-((1r,4r)-4-(4-(3-(dimethylamino)propoxy)phenyl)cyclohexyl)-3',6-dimethoxybiphenyl-3-carboxamide to IC50 for test compound for antiproliferative activity against human MCF7 cells; type: functional; conditions: not given

SMILES	Ratio IC50
COc1cccc(-c2cc(C(=O)N[C@H]3CC[C@H](c4ccc(OCCC[P+](c5ccccc5)(c5ccccc5)c5ccccc5)cc4)CC3)ccc2OC)c1.[Br-]	2

target: T1, Heat shock protein HSP90; assay: Inhibition of HSP90 […] in human SKBR3 cells assessed as induction of heat shock response by measuring increase in HSP70 protein level at 0.5 to 5 times antiproliferative IC50 incubated for 24 hrs by Western blot analysis; type: cell-based; conditions: not given

SMILES	Activity
COc1cccc(-c2cc(C(=O)N[C@H]3CC[C@H](c4ccc(OCCC[P+](c5ccccc5)(c5ccccc5)c5ccccc5)cc4)CC3)ccc2OC)c1.[Br-]	Non-Toxic
COc1cccc(-c2cc(C(=O)Nc3ccc(-c4ccc(OCCC[P+](c5ccccc5)(c5ccccc5)c5ccccc5)cc4)cc3)ccc2OC)c1.[Br-]	Non-Toxic
COc1cccc(-c2cc(C(=O)Nc3cc4ccc(OCCC[P+](c5ccccc5)(c5ccccc5)c5ccccc5)c(C)c4oc3=O)ccc2OC)c1.[Br-]	Non-Toxic

target: T1, Heat shock protein HSP90; assay: Inhibition of HSP90 at C-terminus in human SKBR3 cells assessed as induction of CDK4 protein degradation at 0.5 to 5 times antiproliferative IC50 incubated for 24 hrs by Western blot analysis; type: cell-based; conditions: not given

SMILES	inhibition
COc1cccc(-c2cc(C(=O)Nc3ccc(-c4ccc(OCCC[P+](c5ccccc5)(c5ccccc5)c5ccccc5)cc4)cc3)ccc2OC)c1.[Br-]	Active
COc1cccc(-c2cc(C(=O)Nc3cc4ccc(OCCC[P+](c5ccccc5)(c5ccccc5)c5ccccc5)c(C)c4oc3=O)ccc2OC)c1.[Br-]	Active

target: T1, Heat shock protein HSP90; assay: Inhibition of HSP90 at C-terminus in human SKBR3 cells assessed as Her2 protein degradation at 0.5 to 5 times antiproliferative IC50 incubated for 24 hrs by Western blot analysis; type: cell-based; conditions: not given

SMILES	inhibition
COc1cccc(-c2cc(C(=O)N[C@H]3CC[C@H](c4ccc(OCCC[P+](c5ccccc5)(c5ccccc5)c5ccccc5)cc4)CC3)ccc2OC)c1.[Br-]	inactive
COc1cccc(-c2cc(C(=O)Nc3ccc(-c4ccc(OCCC[P+](c5ccccc5)(c5ccccc5)c5ccccc5)cc4)cc3)ccc2OC)c1.[Br-]	inactive
COc1cccc(-c2cc(C(=O)Nc3cc4ccc(OCCC[P+](c5ccccc5)(c5ccccc5)c5ccccc5)c(C)c4oc3=O)ccc2OC)c1.[Br-]	inactive

test system: not listed separately; assay: Drug uptake in cytoplasm in human PC3 cells assessed as lowered drug accumulation incubated for 24 hrs by LC/MS analysis; type: ADME, subcellular; conditions: pc-3, 24 h; method in brief: as §1

SMILES	Drug uptake
COc1cccc(-c2cc(C(=O)N[C@H]3CC[C@H](c4ccc(OCCC[P+](c5ccccc5)(c5ccccc5)c5ccccc5)cc4)CC3)ccc2OC)c1.[Br-]	Active
COc1cccc(-c2cc(C(=O)Nc3ccc(-c4ccc(OCCC[P+](c5ccccc5)(c5ccccc5)c5ccccc5)cc4)cc3)ccc2OC)c1.[Br-]	Active
COc1cccc(-c2cc(C(=O)Nc3cc4ccc(OCCC[P+](c5ccccc5)(c5ccccc5)c5ccccc5)c(C)c4oc3=O)ccc2OC)c1.[Br-]	Active
